Assay [1] addresses Vasopressin V2 receptor (Homo sapiens, UniProt P30518). In words: Inhibition constant for vasopressin-stimulated adenylate cyclase of medullary membranes of human kidney. Put shortly: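 Human renal medullary membrane preparations used. Antagonism measured as inhibition of LVP-stimulated adenylate cyclase, expressed as Ki. Only selected analogues tested. Each determination averages triplicate tests, and the value averages (n) determinations.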

The target in assay [2] is Vasopressin V2 receptor (Sus scrofa) (UniProt P32307). As to the kind of experiment: Inhibition constant for [3H]LVP binding to medullary membranes of pig kidney. In kind it is tissue-based. The essentials: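 V2 receptor affinity measured on pig renal medullary membranes by competition with tritiated LVP, expressed as Kbind. Each determination averages triplicate tests, and the value averages (n) determinations.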
Chain of Vasopressin V2 receptor (Sus scrofa) (P32307 whole entry): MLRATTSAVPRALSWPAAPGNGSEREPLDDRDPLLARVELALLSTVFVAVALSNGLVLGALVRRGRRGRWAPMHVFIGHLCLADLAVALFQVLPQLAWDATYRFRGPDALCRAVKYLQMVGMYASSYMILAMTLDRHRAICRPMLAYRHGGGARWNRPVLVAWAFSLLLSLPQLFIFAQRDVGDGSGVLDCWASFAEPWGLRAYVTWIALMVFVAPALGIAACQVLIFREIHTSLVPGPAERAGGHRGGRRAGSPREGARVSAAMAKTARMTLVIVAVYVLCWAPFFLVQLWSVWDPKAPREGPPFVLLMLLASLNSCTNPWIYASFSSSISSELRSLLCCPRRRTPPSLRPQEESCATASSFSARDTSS

Assay [3] concerns the target Vasopressin V2 receptor (Rattus norvegicus) (UniProt Q00788). In words: Dose required to lower urine osmolality to 300 mOsm/kg in rat. The essentials: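 Male rats deprived of food and water overnight to reach a stable hydropenic state (raised plasma vasopressin, urine osmolality ≈1500 mOsm/kg H2O). Antagonist given at varying doses to groups of four rats. Urine volume and osmolality measured. The value is the dose that brings urine osmolality down to 300 mOsm/kg. Each determination averages four rats, and the reported value averages (n) determinations.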

Assay [4] addresses Vasopressin V2 receptor (Sus scrofa, UniProt P32307). As to the kind of experiment: Inhibition constant for vasopressin-stimulated adenylate cyclase of medullary membranes of pig kidney. Put shortly: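 Antagonism measured on pig renal medullary membranes as inhibition of LVP-stimulated adenylate cyclase, expressed as inhibition constant Ki. Each determination averages triplicate tests, and the value averages (n) determinations.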

Numbered stars: 1 amine (or outer) side, 2 acyl side, 3 side chain; on linkers, the order of the positions; unused ones are H or OH. Bridge positions count the residues as written; N and C are the ends. Square brackets hold non-standard residues; d marks the D form. Peptide text beside a SMILES is read from it. * marks the point of attachment. X1 = O=C(CC1(S[*:2])CCCCC1)[*:1]; Agmatine = N=C(N)NCCCCN*

Chain of Vasopressin V2 receptor (Homo sapiens, UniProt P30518) (P30518 whole entry): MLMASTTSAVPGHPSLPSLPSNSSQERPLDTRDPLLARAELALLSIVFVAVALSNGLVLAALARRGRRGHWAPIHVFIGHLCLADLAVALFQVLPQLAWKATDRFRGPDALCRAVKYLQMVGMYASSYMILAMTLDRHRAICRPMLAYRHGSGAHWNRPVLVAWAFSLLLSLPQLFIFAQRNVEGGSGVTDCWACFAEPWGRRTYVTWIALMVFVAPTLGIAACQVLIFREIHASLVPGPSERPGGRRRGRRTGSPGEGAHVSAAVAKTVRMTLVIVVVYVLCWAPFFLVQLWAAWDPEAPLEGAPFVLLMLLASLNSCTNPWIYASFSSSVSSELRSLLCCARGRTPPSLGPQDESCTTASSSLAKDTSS
Chain of Vasopressin V2 receptor (Sus scrofa, UniProt P32307) (P32307 whole entry): as the sequence (P32307 whole entry) above
Chain of Vasopressin V2 receptor (Rattus norvegicus) (Q00788 whole entry): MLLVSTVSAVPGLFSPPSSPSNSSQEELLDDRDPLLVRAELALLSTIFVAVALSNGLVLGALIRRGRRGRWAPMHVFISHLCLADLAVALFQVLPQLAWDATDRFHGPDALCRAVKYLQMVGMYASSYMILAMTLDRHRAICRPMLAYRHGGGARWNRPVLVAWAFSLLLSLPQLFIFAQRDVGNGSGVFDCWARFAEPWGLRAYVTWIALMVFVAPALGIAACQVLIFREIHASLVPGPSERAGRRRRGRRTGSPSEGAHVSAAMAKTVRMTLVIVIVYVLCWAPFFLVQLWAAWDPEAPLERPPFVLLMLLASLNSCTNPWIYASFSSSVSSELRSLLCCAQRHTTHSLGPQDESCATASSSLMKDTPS

As a reminder, the Ki is a measure of affinity in units of concentration, obtained from inhibition or displacement. A high value points to lower affinity. Compound `CCOc1ccc(C[C@H]2NC(=O)CC3(CCCCC3)SSC[C@H](C(=O)N[C@H](CCCCN)C(N)=O)NC(=O)[C@@H](CC(N)=O)NC(=O)[C@H](C(C)C)NC(=O)[C@@H](Cc3ccccc3)NC2=O)cc1` had a Ki at Vasopressin V2 receptor [1] of 3.3 nM. In assay [2], this compound yielded a K bind of 26 nM. Besides, the ED300 in assay [3] came to 0.059 mg/kg.

Consider `CCOc1ccc(C[C@H]2NC(=O)CC3(CCCCC3)SSC[C@@H](C(=O)N3CCC[C@H]3C(=O)NCCCCN=C(N)N)NC(=O)[C@H](CC(N)=O)NC(=O)[C@H](C(C)C)NC(=O)[C@H](Cc3ccccc3)NC2=O)cc1` ([dY](Et)FVNCP-Agmatine; linker N-5 via X1), for which the Ki on Vasopressin V2 receptor [1] was 3.7 nM; on Vasopressin V2 receptor [4], 6 nM.

Source of the values: ChEMBL document CHEMBL1124391, “Structure-activity relationships of novel vasopressin antagonists containing C-terminal diaminoalkanes and (aminoalkyl)guanidines” (J Med Chem, 1989).
